Laboratory results from ChEMBL document CHEMBL3739406, “Trisubstituted Thieno[3,2-b]pyrrole 5-Carboxamides as Potent Inhibitors of Alphaviruses” (J Med Chem, 2015).
pEC50: −log10 of the molar value.

What was measured:
Chikungunya virus [1] = assay: Antiviral activity against Chikungunya virus infected in HEK293T cells assessed as reduction of infectivity measured at 24 hrs postinfection by gaussia luciferase reporter gene assay; type: functional, cell-based; conditions: HEK-293T
[2] = Cytotoxicity against HEK293T cells assessed as cell viability at antiviral EC50 after 24 hrs by cell titer-glo luminescent cell viability assay; type: cell-based, HEK-293T; conditions: human, read-out: Activity
Method in brief: (§1)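 HEK 293T cells, 3 × 10⁴/well, seeded overnight, then exposed 24 h to compound (0.01–100 μM, triplicate) in DMEM pH 6.8 with 10% FBS. Viability read by CellTiter-Glo luminescence. Normalized to untreated (100%) and medium blank (0%); CC50 by five-parameter curve fit.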

[3] = Cytotoxicity against HEK293T cells assessed as reduction in cell viability after 24 hrs by cell titer-glo luminescent cell viability assay; type: cell-based, HEK-293T; conditions: human; method in brief: as §1
Chikungunya virus [4] = assay: Antiviral activity against wild type Chikungunya virus IMT infected in HEK293T cells assessed as inhibition of infectivity measured at 24 hrs postinfection by FITC/DAPI staining based array scan VTI HCS reader analysis; type: functional, cell-based; conditions: HEK-293T
[5] = Selectivity index, ratio of CC50 for HEK293T cells to EC50 for Chikungunya virus infected in HEK293T cells; type: toxicity, cell-based, HEK-293T; conditions: human, read-out: Ratio CC50/EC50

For `COc1ccc(Cn2c(C(=O)N3CCC(C(=O)O)CC3)cc3sccc32)cc1`, the pEC50 (Chikungunya virus [1]) was under 4.00, the viability at 24 h [2] was over 80% and the CC50 at 24 h [3] was over 100 µM.
Work on `COc1ccc(Cn2c(C(=O)N3CCN(Cc4ccccc4)CC3)cc3sc(C(=O)c4ccccc4)cc32)cc1` yielded a pEC50 (Chikungunya virus [1]) of under 4.00, a viability at 24 h [2] of over 80% and a CC50 at 24 h [3] of over 100 µM.
In the case of `CCCNC(=O)C1CCN(C(=O)c2cc3sc(C)cc3n2Cc2ccc(OC)cc2)CC1`, the pEC50 (Chikungunya virus [4]) was 5.49, the inhibition (Chikungunya virus [4]) was “Dose-dependent effect” and the pEC50 (Chikungunya virus [1]) was 5.44. For the same compound, the viability at 24 h [2] was over 80%, the CC50 at 24 h [3] was 36.3 µM and the selectivity ratio [5] was 10.
For `COc1ccc(Cn2c(C(=O)N3CCC(C(=O)NCCc4ccccc4)CC3)cc3sccc32)cc1`, the pEC50 (Chikungunya virus [1]) was 4.95, the viability at 24 h [2] was over 80% and the CC50 at 24 h [3] was over 100 µM. For the same compound, the selectivity ratio [5] was over 9.
For `CCCNC(=O)C1CCN(C(=O)c2cc3sc(CNC(C)c4ccccc4)cc3n2Cc2ccc(OC)cc2)CC1` (configuration not stated), the pEC50 (Chikungunya virus [4]) was 4.87, the inhibition (Chikungunya virus [4]) was “Dose-dependent effect” and the pEC50 (Chikungunya virus [1]) was 5.07. The viability at 24 h [2] was over 80%, the CC50 at 24 h [3] was 33.9 µM and the selectivity ratio [5] was 4.
In the case of `CCCNC(=O)C1CCN(C(=O)c2c(Br)c3sccc3n2Cc2ccc(OC)cc2)CC1`, the pEC50 (Chikungunya virus [4]) was 4.85, the inhibition (Chikungunya virus [4]) was “Dose-dependent effect” and the pEC50 (Chikungunya virus [1]) was 5.11. For the same compound, the viability at 24 h [2] was over 80%, the CC50 at 24 h [3] was 31.6 µM and the selectivity ratio [5] was 4.1.
In the case of `CCOC(=O)C1CCN(C(=O)c2cc3sccc3n2Cc2ccc(OC)cc2)CC1`, the pEC50 (Chikungunya virus [1]) was 4.88, the viability at 24 h [2] was over 80% and the CC50 at 24 h [3] was 39 µM. It also gave a selectivity ratio [5] of 3.
In the case of `COc1ccc(Cn2c(C(N)=O)cc3sccc32)cc1`, the pEC50 (Chikungunya virus [1]) was 4.44, the viability at 24 h [2] was over 80% and the CC50 at 24 h [3] was over 100 µM. The selectivity ratio [5] was over 2.8.
In the case of `COc1ccc(Cn2c(C(=O)N3CCN(Cc4ccccc4)CC3)cc3sccc32)cc1`, the pEC50 (Chikungunya virus [1]) was 4.38, the viability at 24 h [2] was over 80% and the CC50 at 24 h [3] was over 100 µM. For the same compound, the selectivity ratio [5] was over 2.4.
Compound `CCCNC(=O)C1CCN(C(=O)c2c(CO)c3sccc3n2Cc2ccc(OC)cc2)CC1` has a pEC50 (Chikungunya virus [1]) of 4.32, a viability at 24 h [2] of over 80% and a CC50 at 24 h [3] of over 100 µM. The selectivity ratio [5] was over 2.1.
With `COc1ccc(Cn2c(C(=O)N3CCCC3)cc3sccc32)cc1` the pEC50 (Chikungunya virus [1]) was 4.45, the viability at 24 h [2] was over 80% and the CC50 at 24 h [3] was over 100 µM. For the same compound, the selectivity ratio [5] was over 2.8.
`CCCNC(=O)C1CCN(C(=O)c2cc3sc(C(C)=O)cc3n2Cc2ccc(OC)cc2)CC1` showed a pEC50 (Chikungunya virus [1]) of 4.68, a viability at 24 h [2] of over 80% and a CC50 at 24 h [3] of over 100 µM. The selectivity ratio [5] was over 4.8.
`COc1ccc(Cn2c(C(=O)N3CCC(C(=O)NC(C)c4ccccc4)CC3)cc3sccc32)cc1` (configuration not stated) showed a pEC50 (Chikungunya virus [1]) of 4.89, a viability at 24 h [2] of over 80% and a CC50 at 24 h [3] of over 100 µM. It also gave a selectivity ratio [5] of over 7.7.
Compound `CCCNC(=O)C1CCN(C(=O)c2c(CNCc3ccccc3)c3sccc3n2Cc2ccc(OC)cc2)CC1` has a pEC50 (Chikungunya virus [1]) of 4.81, a viability at 24 h [2] of over 80% and a CC50 at 24 h [3] of 77.6 µM. The selectivity ratio [5] was 5.
For `CCCNC(=O)c1cc2sccc2n1Cc1ccc(OC)cc1`, the pEC50 (Chikungunya virus [1]) was under 4.00, the viability at 24 h [2] was over 80% and the CC50 at 24 h [3] was over 100 µM.
Compound `COc1ccc(Cn2c(C(=O)N3CCNCC3)cc3sccc32)cc1` has a pEC50 (Chikungunya virus [1]) of 4.49, a viability at 24 h [2] of over 80% and a CC50 at 24 h [3] of over 100 µM. For the same compound, the selectivity ratio [5] was over 3.1.
In the case of `COc1ccc(Cn2c(C(=O)N3CCOCC3)cc3sccc32)cc1`, the pEC50 (Chikungunya virus [1]) was 4.10, the viability at 24 h [2] was over 80% and the CC50 at 24 h [3] was over 100 µM. The selectivity ratio [5] was over 1.3.
For `COc1ccc(Cn2c(C(=O)N3CCN(Cc4ccccc4)CC3)cc3sc(C(C)=O)cc32)cc1`, the pEC50 (Chikungunya virus [1]) was 4.77, the viability at 24 h [2] was over 80% and the CC50 at 24 h [3] was over 100 µM. It also gave a selectivity ratio [5] of over 5.9.
`COc1ccc(Cn2c(C(=O)N3CCN(Cc4ccccc4)CC3)cc3sc(-c4ccccc4)cc32)cc1` showed a pEC50 (Chikungunya virus [1]) of 4.37, a viability at 24 h [2] of over 80% and a CC50 at 24 h [3] of over 100 µM. The selectivity ratio [5] was over 2.4.
Compound `CCCNC(=O)C1CCN(C(=O)c2c(CNC(C)c3ccccc3)c3sccc3n2Cc2ccc(OC)cc2)CC1` (configuration not stated) has a pEC50 (Chikungunya virus [1]) of 4.92, a viability at 24 h [2] of over 80% and a CC50 at 24 h [3] of 57.5 µM. For the same compound, the selectivity ratio [5] was 4.8.
`CCCNCc1cc2c(cc(C(=O)N3CCC(C(=O)NCCC)CC3)n2Cc2ccc(OC)cc2)s1` gave a pEC50 (Chikungunya virus [1]) of 4.40, a viability at 24 h [2] of over 80% and a CC50 at 24 h [3] of over 100 µM. The selectivity ratio [5] was over 2.5.
Work on `COc1ccc(Cn2c(C(=O)N3CCC(C(=O)NCCC(C)C)CC3)cc3sccc32)cc1` yielded a pEC50 (Chikungunya virus [1]) of 4.96, a viability at 24 h [2] of over 80% and a CC50 at 24 h [3] of 30.9 µM. It also gave a selectivity ratio [5] of 2.8.
Work on `COc1ccc(Cn2c(C(=O)N3CCN(Cc4ccccc4)CC3)cc3sc(COCc4ccccc4)cc32)cc1` yielded a pEC50 (Chikungunya virus [1]) of under 4.00, a viability at 24 h [2] of over 80% and a CC50 at 24 h [3] of over 100 µM.
Work on `CCCCC(=O)C1CCN(C(=O)c2cc3sccc3n2Cc2ccc(OC)cc2)CC1` yielded a pEC50 (Chikungunya virus [1]) of 4.88, a viability at 24 h [2] of over 80% and a CC50 at 24 h [3] of 38.9 µM. It also gave a selectivity ratio [5] of 2.9.
Compound `CCOC(=O)c1cc2sccc2n1Cc1ccc(OC)cc1` has a pEC50 (Chikungunya virus [1]) of under 4.00, a viability at 24 h [2] of over 80% and a CC50 at 24 h [3] of over 100 µM.
Work on `COc1ccc(Cn2c(C(=O)N3CCC(C(=O)NCc4ccccc4)CC3)cc3sccc32)cc1` yielded a pEC50 (Chikungunya virus [1]) of 4.91, a viability at 24 h [2] of over 80% and a CC50 at 24 h [3] of over 100 µM. The selectivity ratio [5] was over 8.1.
`COc1ccc(Cn2c(C(=O)NC(C)c3ccccc3)cc3sccc32)cc1` (configuration not stated) showed a pEC50 (Chikungunya virus [1]) of under 4.00, a viability at 24 h [2] of over 80% and a CC50 at 24 h [3] of over 100 µM.
`CCN(CC)C(=O)c1cc2sccc2n1Cc1ccc(OC)cc1` gave a pEC50 (Chikungunya virus [1]) of 4.30, a viability at 24 h [2] of over 80% and a CC50 at 24 h [3] of over 100 µM. The selectivity ratio [5] was over 2.
`COc1ccc(Cn2c(C(=O)N3CCC(C(N)=O)CC3)cc3sccc32)cc1` showed a pEC50 (Chikungunya virus [1]) of 4.15, a viability at 24 h [2] of over 80% and a CC50 at 24 h [3] of over 100 µM. It also gave a selectivity ratio [5] of over 1.4.
`COc1ccc(Cn2c(C(=O)NCc3ccccc3)cc3sccc32)cc1` showed a pEC50 (Chikungunya virus [1]) of under 4.00, a viability at 24 h [2] of over 80% and a CC50 at 24 h [3] of over 100 µM.
`COc1ccc(Cn2c(C(=O)O)cc3sccc32)cc1` gave a pEC50 (Chikungunya virus [1]) of under 4.00, a viability at 24 h [2] of over 80% and a CC50 at 24 h [3] of over 100 µM.
For `COc1ccc(Cn2c(C(=O)N3CCC(C(=O)NCc4cccc(Br)c4)CC3)cc3sccc32)cc1`, the pEC50 (Chikungunya virus [1]) was 4.96, the viability at 24 h [2] was over 80% and the CC50 at 24 h [3] was over 100 µM. The selectivity ratio [5] was over 9.2.
With `COc1ccc(Cn2c(C(=O)N3CCCCC3)cc3sccc32)cc1` the pEC50 (Chikungunya virus [1]) was 4.30, the viability at 24 h [2] was over 80% and the CC50 at 24 h [3] was over 100 µM. The selectivity ratio [5] was over 2.
In the case of `COc1ccc(Cn2c(C(=O)N3CCN(Cc4ccccc4)CC3)c(COCc3ccccc3)c3sccc32)cc1`, the pEC50 (Chikungunya virus [1]) was under 4.00, the viability at 24 h [2] was over 80% and the CC50 at 24 h [3] was over 100 µM.
In the case of `CCCNC(=O)C1CCN(C(=O)c2cc3sc(C(=O)c4ccccc4)cc3n2Cc2ccc(OC)cc2)CC1`, the pEC50 (Chikungunya virus [1]) was under 4.00, the viability at 24 h [2] was over 80% and the CC50 at 24 h [3] was over 100 µM.
`COc1ccc(Cn2c(C(=O)N3CCN(Cc4ccccc4)CC3)c(CNC(C)c3ccccc3)c3sccc32)cc1` (configuration not stated) showed a pEC50 (Chikungunya virus [1]) of 4.64, a viability at 24 h [2] of over 80% and a CC50 at 24 h [3] of over 100 µM. For the same compound, the selectivity ratio [5] was over 4.3.
Work on `CCCNC(=O)C1CCN(C(=O)c2cc3sc(CNCc4ccccc4)cc3n2Cc2ccc(OC)cc2)CC1` yielded a pEC50 (Chikungunya virus [1]) of 4.95, a viability at 24 h [2] of over 80% and a CC50 at 24 h [3] of 46.8 µM. The selectivity ratio [5] was 4.2.
Work on `CCCNCc1c(C(=O)N2CCC(C(=O)NCCC)CC2)n(Cc2ccc(OC)cc2)c2ccsc12` yielded a pEC50 (Chikungunya virus [1]) of 4.56, a viability at 24 h [2] of over 80% and a CC50 at 24 h [3] of over 100 µM. For the same compound, the selectivity ratio [5] was over 3.6.
Work on `COc1ccc(Cn2c(C(=O)N3CCC(C(=O)NCC4CC4)CC3)cc3sccc32)cc1` yielded a pEC50 (Chikungunya virus [1]) of 4.98, a viability at 24 h [2] of over 80% and a CC50 at 24 h [3] of 24.6 µM. The selectivity ratio [5] was 2.4.
